In brackets after ≈: the same amount, converted by molar mass. Activity calls are given as the source filed them. No cut-off for these calls is given here.
Key:
[1] = test system: Enterococcus faecalis; assay: Antibacterial activity against Enterococcus faecalis ATCC 29212; type: functional
[2] = test system: Enterococcus faecalis; assay: Antibacterial activity against vancomycin-resistant Enterococcus faecalis SR7914; type: functional
[3] = test system: Enterococcus faecium; assay: Antibacterial activity against vancomycin-resistant Enterococcus faecium SR7917; type: functional
[4] = test system: Enterococcus faecium; assay: Antibacterial activity against vancomycin-resistant Enterococcus faecium VanA419/ana after 24 to 48 hrs by microdilution method; type: functional
How it was run: (§1)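 Broth microdilution MIC on clinical isolates from Teaching Hospital Olomouc, stored at −80 °C. Compounds were serially diluted in brain heart infusion broth over 200–1.56 μg/mL (sometimes extended to 0.78 μg/mL), with an inoculum of 10⁵⁻⁶ CFU/ml per well. Plates were incubated at 37 °C and read at 24/48 h. MIC was taken as the lowest concentration inhibiting growth.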

[5] = test system: Staphylococcus epidermidis; assay: Antibacterial activity against methicillin-resistant Staphylococcus epidermidis 8700/B after 24 to 48 hrs by microdilution method; type: functional; how it was run: as §1
[6] = Cytotoxicity against human Erythroid progenitor cells assessed as cell viability after 48 hrs by CellTiter-blue assay; type: cell-based
How it was run: (§2)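 Normal human erythroid progenitor cells, expanded from umbilical cord blood, plated at 25000 cells/well immediately before compound addition (added as a 5× predilution in culture medium). Viability by CellTiter-Blue fluorescence 48 h after addition, normalized to untreated cells set as 100%.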

[7] = Cytotoxicity against human Erythroid progenitor cells assessed as maximum safe concentration after 48 hrs by CellTiter-blue assay; type: cell-based; conditions: read-out: Activity; how it was run: as §2
[8] = Induction of apoptosis in human Erythroid progenitor cells assessed as caspase 3/7 activation after 4 hrs by Caspase-Glo 3/7 assay
How it was run: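 Cord-blood-derived human erythroid progenitor cells plated at 25000 cells/well and exposed to compound prediluted in medium. Caspase 3/7 activation read by Caspase-Glo 3/7 luminescence 4 h after addition, normalized to untreated control cells set as 100%.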

[9] = test system: Bacillus subtilis; assay: Inhibition of Bacillus subtilis RNA polymerase using [alpha-32P]-UTP at 1 mM pretreated for 5 mins measured after 15 mins by electrophoresis analysis
How it was run: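 Reconstituted B. subtilis RNAP σA holoenzyme (6 nM) with supercoiled pLK7 template carrying the rrnB P1 promoter (4 ng/μL). Nucleotides: ATP/CTP/GTP 200 μM, UTP 10 μM plus 2 μM [α-³²P]-UTP. Compound at 1 mM; 5 min preincubation at 30 °C, started with RNAP, stopped after 15 min with formamide/EDTA.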

[10] = test system: Escherichia coli; assay: Antibacterial activity against Escherichia coli after 24 to 48 hrs by microdilution method; type: functional
How it was run: (§3)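 Incubation 24/48 h at 37 °C. MIC read as the lowest concentration inhibiting growth. MBC determined by transferring 10 μL from wells onto blood agar, taken as the lowest concentration with no visible growth.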

[11] = test system: Pseudomonas aeruginosa; assay: Antibacterial activity against Pseudomonas aeruginosa after 24 to 48 hrs by microdilution method; type: functional; how it was run: as §3
[12] = test system: Enterococcus faecalis; assay: Antibacterial activity against Enterococcus faecalis CCM 4224 after 24 to 48 hrs by microdilution method; type: functional; how it was run: as §3
[13] = test system: Bacillus subtilis; assay: Antibacterial activity against Bacillus subtilis after 24 to 48 hrs by microdilution method; type: functional; how it was run: as §3
[14] = test system: Streptococcus agalactiae; assay: Antibacterial activity against Streptococcus agalactiae after 24 to 48 hrs by microdilution method; type: functional; how it was run: as §3
[15] = test system: Staphylococcus aureus; assay: Antibacterial activity against Staphylococcus aureus CCM 4223 after 24 to 48 hrs by microdilution method; type: functional; how it was run: as §3
[16] = test system: Escherichia coli; assay: Antibacterial activity against permeabilized Escherichia coli DH5[alpha] assessed as cell killing at 10 uM; type: functional
How it was run: (§4)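 Competent (permeabilized) E. coli DH5α cells were mixed with 5 ng pUC18 (ampR) and serially diluted compound or buffer only. Steps: 30 min on ice, heat shock at 42 °C for 90 s, 5 min on ice, then LB without antibiotic for 1 h at 37 °C with shaking. Plated on LB agarose with ampicillin 100 μg/mL overnight at 37 °C. Colonies counted against the no-compound control.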

[17] = test system: Escherichia coli; assay: Antibacterial activity against permeabilized Escherichia coli DH5[alpha] assessed as log reduction of colony forming unit at 10 uM; type: functional, organism-based; how it was run: as §4
[18] = test system: Staphylococcus aureus; assay: Antibacterial activity against methicillin-resistant Staphylococcus aureus 4591 after 24 to 48 hrs by microdilution method; type: functional; how it was run: as §1
[19] = test system: Staphylococcus haemolyticus; assay: Antibacterial activity against fluoroquinolone-resistant Staphylococcus haemolyticus 16568 after 24 to 48 hrs by microdilution method; type: functional; how it was run: as §1

| Structure (SMILES) | MIC [4] | MIC [5] | IC50 [6] | MNTC at 48 h [7] | Activity [8] | inhibition [9] | MIC [10] | MIC [11] | MIC [12] | MIC [13] | MIC [14] | further results |
| --- | --- | --- | --- | --- | --- | --- | --- | --- | --- | --- | --- | --- |
| CN[C@H](CC(C)C)C(=O)N[C@H]1C(=O)N[C@@H](CC(N)=O)C(=O)N[C@H]2C(=O)N[C@H]3C(=O)N[C@H](C(=O)N[C@H](C(=O)O)c4cc(O)cc(O)c4-c4cc3ccc4O)[C@H](O)c3ccc(c(Cl)c3)Oc3cc2cc(c3O[C@@H]2O[C@H](CO)[C@@H](O)[C@H](O)[C@H]2O[C@H]2C[C@](C)(N)[C@H](O)[C@H](C)O2)Oc2ccc(cc2Cl)[C@H]1O [VANCOMYCIN] |  |  |  |  |  |  |  |  |  |  |  | MIC [1]: 1 µg/mL (≈ 0.69 µM); MIC [2]: > 64 µg/mL; MIC [3]: > 64 µg/mL |
| CCCCCCCCCCCCCCCCOCCCOP(=O)(CCN1C[C@H](O)[C@@H](O)C1)OC[C@H]1O[C@@H](n2ccc(=O)[nH]c2=O)[C@H](O)[C@@H]1O (some centres undefined) | 6.25 µg/mL (≈ 8.68 µM) | 6.25 µg/mL (≈ 8.68 µM) | 47 µg/mL (≈ 65.3 µM) | 31.2 µg/mL | Non-toxic | inactive | > 200 µg/mL | > 200 µg/mL | 12.5 µg/mL (≈ 17.4 µM) | 6.25 µg/mL (≈ 8.68 µM) | 6.25 µg/mL (≈ 8.68 µM) |  |
| CCCCCCCCCCCCCCCCOP(=O)(CCN1C[C@@H](O)[C@H](O)C1)OC[C@H]1O[C@@H](n2ccc(=O)[nH]c2=O)[C@H](O)[C@@H]1O (single isomer, unassigned; diastereomer 2) |  |  |  |  |  |  |  |  |  |  |  | Activity [12]: Active; Activity [15]: Active; Activity [13]: Active; Activity [14]: Active |
| CCCCCCCCCCCCCCCCOCCCOP(=O)(CCN1C[C@@H](O)[C@@H](O)[C@@H](O)C1)OC[C@H]1O[C@@H](n2ccc(=O)[nH]c2=O)[C@H](O)[C@@H]1O (some centres undefined) |  |  | 149 µg/mL (≈ 199 µM) | 62.5 µg/mL | Non-toxic | inactive | > 200 µg/mL | > 200 µg/mL |  |  | 12.5 µg/mL (≈ 16.7 µM) |  |
| CCCCCCCCCCCCCCCCOCCCOP(=O)(CCN1C[C@@H](O)[C@H](O)C1)OC[C@H]1O[C@@H](n2ccc(=O)[nH]c2=O)[C@H](O)[C@@H]1O (some centres undefined) | 6.25 µg/mL (≈ 8.68 µM) | 3.13 µg/mL (≈ 4.35 µM) | 91 µg/mL (≈ 126 µM) | 62.5 µg/mL | Non-toxic | inactive | > 200 µg/mL | > 200 µg/mL | 12.5 µg/mL (≈ 17.4 µM) | 6.25 µg/mL (≈ 8.68 µM) | 3.13 µg/mL (≈ 4.35 µM) | Activity [16]: 90%; Activity [17]: Active |
| CCCCCCCCCCCCCCCCOCCCOP(=O)(CCN1C[C@@H](O)[C@H](O)C1)OC[C@H]1O[C@@H](n2ccc(N)nc2=O)[C@H](O)[C@@H]1O (some centres undefined) | 6.25 µg/mL (≈ 8.69 µM) | 6.25 µg/mL (≈ 8.69 µM) | 67 µg/mL (≈ 93.2 µM) | 31.2 µg/mL | Non-toxic |  | > 200 µg/mL | > 200 µg/mL | 6.25 µg/mL (≈ 8.69 µM) | 3.13 µg/mL (≈ 4.35 µM) | 3.13 µg/mL (≈ 4.35 µM) | MIC [15]: 25 µg/mL (≈ 34.8 µM) |
| CCCCCCCCCCCCCCCCOP(=O)(CCN1C[C@@H](O)[C@H](O)C1)OC[C@H]1O[C@@H](n2ccc(=O)[nH]c2=O)[C@H](O)[C@@H]1O (stereo in doubt; 12i-P1) [listing 1 of 2 here] |  |  |  |  |  |  |  |  |  |  |  | Activity [12]: Active; Activity [15]: Active; Activity [13]: Active; Activity [14]: Active |
| CCCCCCCCCCCCCCCCOP(=O)(CCN1C[C@@H](O)[C@H](O)C1)OC[C@H]1O[C@@H](n2ccc(=O)[nH]c2=O)[C@H](O)[C@@H]1O (stereo in doubt; 12i-P1) [listing 2 of 2 here] |  |  |  |  | Toxic |  |  |  |  |  |  |  |
| CCCCCCCCCCCCCCCCOP(=O)(CCN1C[C@@H](O)[C@H](O)C1)OC[C@H]1O[C@@H](n2ccc(=O)[nH]c2=O)[C@H](O)[C@@H]1O (mixture of isomers) | 3.13 µg/mL | 3.13 µg/mL | 56 µg/mL | 31.2 µg/mL | Non-toxic |  | > 200 µg/mL | > 200 µg/mL | 6.25 µg/mL | 3.13 µg/mL | 1.56 µg/mL | Activity [16]: 90%; MIC [18]: 12.5 µg/mL; MIC [19]: 12.5 µg/mL; MIC [15]: 6.25 µg/mL |
| O=C(N[C@H](CO)[C@H](O)c1ccc([N+](=O)[O-])cc1)C(Cl)Cl [CHLORAMPHENICOL] |  |  |  |  |  |  |  |  |  |  | 2 µg/mL (≈ 6.19 µM) |  |

From ChEMBL document CHEMBL1921744, “Lipophosphonoxins: new modular molecular structures with significant antibacterial properties” (J Med Chem, 2011)
